pKi: −log10 of the molar value.
Tests used:
[1] = molecular target: T1, 5-hydroxytryptamine receptor 1A (Rattus norvegicus, UniProt P19327); assay: Compound was tested for the displacement of [3H]-8-OH- DPAT from rat brain 5-hydroxytryptamine 1A receptor
T1 sequence (P19327 whole entry): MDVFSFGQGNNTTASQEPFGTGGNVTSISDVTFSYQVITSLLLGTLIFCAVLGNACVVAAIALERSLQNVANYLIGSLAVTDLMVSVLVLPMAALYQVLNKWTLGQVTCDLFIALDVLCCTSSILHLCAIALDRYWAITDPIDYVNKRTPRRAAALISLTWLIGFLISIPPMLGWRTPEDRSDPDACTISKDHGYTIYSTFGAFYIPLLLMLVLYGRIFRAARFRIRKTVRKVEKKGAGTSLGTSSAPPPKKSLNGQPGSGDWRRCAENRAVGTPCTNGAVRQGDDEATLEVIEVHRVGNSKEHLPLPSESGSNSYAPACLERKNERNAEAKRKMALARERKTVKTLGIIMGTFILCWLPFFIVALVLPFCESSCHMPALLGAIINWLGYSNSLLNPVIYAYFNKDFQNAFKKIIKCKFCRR
In short: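 Pooled rat hippocampal membranes were preincubated at 37 °C. Buffer was 50 mM Tris HCl pH 7.4 with 0.5 mM Na2EDTA, 10 mM MgCl2, 0.1% Na ascorbate and pargyline. 200–400 μg protein was incubated with [3H]-8-OH-DPAT for 15 min at 37 °C, then GF/C filtered and scintillation counted. Nonspecific binding was defined with 10 μM 5-HT. Triplicate tubes.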

[2] = molecular target: 5-hydroxytryptamine receptor 2A (Homo sapiens, UniProt P28223); assay: Compound was tested for the displacement of [125I]DOI from cloned human 5-hydroxytryptamine 2A receptor
In short: (§1)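 Membranes from AV12 hamster fibroblasts stably expressing human 5-HT2A or 5-HT2C. [125I]DOI was about 0.07–0.15 nM final. Buffer was 50 mM Tris-HCl pH 7.4 with 10 μM pargyline, 9.75 mM MgCl2, 0.5 mM Na2-EDTA and 0.1% Na ascorbate. Incubation was 30 min at 37 °C with about 40 μg protein (2A) or 30 μg (2C). Nonspecific binding used 1 μM ketanserin (2A) or 10 μM mianserin (2C). Read by gamma counting; sigmoid nonlinear regression.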

[3] = molecular target: T2, 5-hydroxytryptamine receptor 2C (Homo sapiens, UniProt P28335); assay: Compound was tested for the displacement of [125I]DOI from cloned human 5-hydroxytryptamine 2C receptor; in short: as §1
T2 sequence (P28335 whole entry): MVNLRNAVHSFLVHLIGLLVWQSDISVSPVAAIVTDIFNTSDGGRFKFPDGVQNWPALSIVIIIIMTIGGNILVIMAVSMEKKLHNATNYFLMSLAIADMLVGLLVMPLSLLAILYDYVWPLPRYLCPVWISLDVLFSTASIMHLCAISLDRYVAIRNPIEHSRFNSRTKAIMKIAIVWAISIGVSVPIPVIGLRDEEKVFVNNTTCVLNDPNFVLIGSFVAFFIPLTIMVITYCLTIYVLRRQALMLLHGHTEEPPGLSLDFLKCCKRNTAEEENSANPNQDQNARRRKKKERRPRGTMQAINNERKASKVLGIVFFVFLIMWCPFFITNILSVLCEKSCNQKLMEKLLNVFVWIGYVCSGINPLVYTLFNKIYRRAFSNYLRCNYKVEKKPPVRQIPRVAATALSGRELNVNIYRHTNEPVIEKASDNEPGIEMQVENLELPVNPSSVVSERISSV

[4] = molecular target: 5-hydroxytryptamine receptor 2B (Homo sapiens, UniProt P41595); assay: Compound was tested for the displacement of [3H]5-HT from cloned human 5-hydroxytryptamine 2B receptor
In short: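 Membranes from AV12 cells stably expressing human 5-HT2B, 100–150 μg protein. [3H]-5-HT was about 2 nM (1.7–2.5 nM) final. Buffer was 50 mM Tris pH 7.4 with 3 mM CaCl2, 10 μM pargyline and 0.1% ascorbic acid. Drug dilutions spanned 6 log units. Incubation was 15 min at 37 °C. Nonspecific binding used 10 μM 5-HT or 1-NP. PEI-soaked GF/B filtration, scintillation counting, triplicate, sigmoid nonlinear regression.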

Rattus norvegicus [5] = assay: Percentage of animals failing to emit 50 lever presses within 15 min in DOI trained rats at a compound dose of 16 mg/kg; assay type: functional
In short: (§2)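 Male Sprague–Dawley rats (200–220 g) in a two-lever, FR50 food-reinforced task. Rats were trained to discriminate saline from LSD tartrate (0.08 mg/kg), DOI HCl (0.4 mg/kg) or LY293284 (0.025 mg/kg) in 15-min sessions. %SDL is the share of rats making over 80% of presses on the drug lever. %D is the share failing to make 50 presses within 15 min. ED50 by Litchfield–Wilcoxon log-probit.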

Rattus norvegicus [6] = assay: Percentage of animals failing to emit 50 lever presses within 15 min in DOI trained rats at a compound dose of 4 mg/kg; assay type: functional; in short: as §2
Rattus norvegicus [7] = assay: Percentage of animals failing to emit 50 lever presses within 15 min in DOI trained rats at a compound dose of 8 mg/kg; assay type: functional; in short: as §2
Rattus norvegicus [8] = assay: Percentage of animals failing to emit 50 lever presses within 15 min in LSD trained rats at a compound dose of 16 mg/kg; assay type: functional; in short: as §2
Rattus norvegicus [9] = assay: Percentage of animals failing to emit 50 lever presses within 15 min in LSD trained rats at a compound dose of 2.0 mg/kg; assay type: functional; in short: as §2
Rattus norvegicus [10] = assay: Percentage of animals failing to emit 50 lever presses within 15 min in LSD trained rats at a compound dose of 4.0 mg/kg; assay type: functional
In short: (§3)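 Two-lever drug discrimination in male Sprague–Dawley rats (200–220 g at start), trained against saline on LSD tartrate (0.08 mg/kg), DOI HCl (0.4 mg/kg) or LY293284 (0.025 mg/kg). FR50 food-pellet reinforcement, levers counterbalanced, 15-min sessions at 22–24 °C. %D is the share of tested rats not completing 50 lever presses within 15 min.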

Rattus norvegicus [11] = assay: Percentage of animals failing to emit 50 lever presses within 15 min in LSD trained rats at a compound dose of 8.0 mg/kg; assay type: functional; in short: as §3
Rattus norvegicus [12] = assay: Percentage of animals failing to emit 50 lever presses within 15 min in […] trained rats at a compound dose of 16 mg/kg; assay type: functional; in short: as §3
Rattus norvegicus [13] = assay: Percentage of animals failing to emit 50 lever presses within 15 min in […] trained rats at a compound dose of 2 mg/kg; assay type: functional; in short: as §3
Rattus norvegicus [14] = assay: Percentage of animals failing to emit 50 lever presses within 15 min in […] trained rats at a compound dose of 4 mg/kg; assay type: functional; in short: as §3
Rattus norvegicus [15] = assay: Percentage of animals emitting >80% of lever presses in DOI trained rats at a compound dose of 12.6 uM/Kg; assay type: functional; in short: as §2
Rattus norvegicus [16] = assay: Percentage of animals emitting >80% of lever presses in DOI trained rats at a compound dose of 25.3 uM/Kg; assay type: functional; in short: as §2
Rattus norvegicus [17] = assay: Percentage of animals emitting >80% of lever presses in DOI trained rats at a compound dose of 50.6 uM/Kg; assay type: functional; in short: as §2
Rattus norvegicus [18] = assay: Percentage of animals emitting >80% of lever presses in LSD trained rats at a compound dose of 25.3 uM/Kg; assay type: functional; in short: as §2
Rattus norvegicus [19] = assay: Percentage of animals emitting >80% of lever presses in LSD trained rats at a compound dose of 50.6 uM/Kg; assay type: functional; in short: as §2
Rattus norvegicus [20] = assay: Percentage of animals emitting >80% of lever presses in LSD trained rats at a compound dose of 6.32 uM/Kg; assay type: functional; in short: as §2
Rattus norvegicus [21] = assay: Percentage of animals emitting >80% of lever presses in […] trained rats at a compound dose of 12.6 uM/Kg; assay type: functional; in short: as §2
Rattus norvegicus [22] = assay: Percentage of animals emitting >80% of lever presses in […] trained rats at a compound dose of 25.3 uM/Kg; assay type: functional; in short: as §2
Rattus norvegicus [23] = assay: Percentage of animals emitting >80% of lever presses in […] trained rats at a compound dose of 50.6 uM/Kg; assay type: functional; in short: as §2
Rattus norvegicus [24] = assay: Percentage of animals emitting >80% of lever presses in […] trained rats at a compound dose of 6.32 uM/Kg; assay type: functional; in short: as §2
Rattus norvegicus [25] = assay: Percentage of animals emitting >80% of lever presses in LSD trained rats at a compound dose of 12.6 uM/Kg; assay type: functional; in short: as §2
Rattus norvegicus [26] = assay: Percentage of animals failing to emit 50 lever presses within 15 min in […] trained rats at a compound dose of 8 mg/kg; assay type: functional; in short: as §3

5-hydroxytryptamine receptor 2A, sequence (P28223 whole entry): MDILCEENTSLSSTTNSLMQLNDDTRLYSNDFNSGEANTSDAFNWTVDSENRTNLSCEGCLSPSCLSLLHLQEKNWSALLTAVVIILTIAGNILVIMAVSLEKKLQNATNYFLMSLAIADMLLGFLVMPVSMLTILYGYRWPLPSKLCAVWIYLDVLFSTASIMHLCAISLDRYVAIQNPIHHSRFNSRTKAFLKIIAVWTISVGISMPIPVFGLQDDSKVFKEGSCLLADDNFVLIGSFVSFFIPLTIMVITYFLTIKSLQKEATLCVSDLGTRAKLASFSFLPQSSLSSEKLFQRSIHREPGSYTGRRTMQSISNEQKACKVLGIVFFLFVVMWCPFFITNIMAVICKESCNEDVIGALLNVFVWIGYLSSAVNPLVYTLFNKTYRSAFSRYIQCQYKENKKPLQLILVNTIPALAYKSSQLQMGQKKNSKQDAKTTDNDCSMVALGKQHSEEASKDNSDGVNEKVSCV
5-hydroxytryptamine receptor 2B, sequence (P41595 whole entry): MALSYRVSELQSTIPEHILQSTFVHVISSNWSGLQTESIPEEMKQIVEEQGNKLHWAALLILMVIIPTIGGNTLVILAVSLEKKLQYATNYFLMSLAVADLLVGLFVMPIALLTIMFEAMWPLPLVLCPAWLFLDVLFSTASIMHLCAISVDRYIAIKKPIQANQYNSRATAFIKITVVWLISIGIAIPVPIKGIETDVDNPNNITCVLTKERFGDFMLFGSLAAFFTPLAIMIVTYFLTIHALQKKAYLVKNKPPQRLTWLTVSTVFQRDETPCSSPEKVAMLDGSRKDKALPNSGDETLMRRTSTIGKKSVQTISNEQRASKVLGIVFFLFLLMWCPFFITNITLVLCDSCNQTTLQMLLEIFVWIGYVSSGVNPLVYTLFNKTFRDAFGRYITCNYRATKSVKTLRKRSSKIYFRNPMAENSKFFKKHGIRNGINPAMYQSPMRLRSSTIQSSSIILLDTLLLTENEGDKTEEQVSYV

Compound: CN(C)CCc1c[nH]c2ccsc12
- pKi [1]: 7.12
- pKi [2]: 6.56
- pKi [3]: 7.19
- pKi [4]: 6.67
- D (Rattus norvegicus [5]): 62.5%
- D (Rattus norvegicus [6]): 11%
- D (Rattus norvegicus [7]): 78%
- D (Rattus norvegicus [8]): 62.5%
- D (Rattus norvegicus [9]): 25%
- D (Rattus norvegicus [10]): 22%
- D (Rattus norvegicus [11]): 36%
- D (Rattus norvegicus [12]): 0%
- D (Rattus norvegicus [13]): 8%
- D (Rattus norvegicus [14]): 30%
- SDL (Rattus norvegicus [15]): 37.5%
- SDL (Rattus norvegicus [16]): 0%
- SDL (Rattus norvegicus [17]): 0%
- SDL (Rattus norvegicus [18]): 12.5%
- SDL (Rattus norvegicus [19]): 0%
- SDL (Rattus norvegicus [20]): 0%
- SDL (Rattus norvegicus [21]): 57%
- SDL (Rattus norvegicus [22]): 71%
- SDL (Rattus norvegicus [23]): 83%
- SDL (Rattus norvegicus [24]): 50%
- SDL (Rattus norvegicus [25]): 43%
- D (Rattus norvegicus [26]): 22%
